From ChEMBL document CHEMBL3994624, “Antimalarial Pyrido[1,2-a]benzimidazoles: Lead Optimization, Parasite Life Cycle Stage Profile, Mechanistic Evaluation, Killing Kinetics, and in Vivo Oral Efficacy in a Mouse Model” (J Med Chem, 2017)
≈ marks a conversion by molar mass, not a printed value.

Legend:
Plasmodium falciparum [1] = assay: Anti-plasmodial activity against chloroquine-sensitive Plasmodium falciparum NF54 by [3H]-hypoxanthine incorporation assay; type: functional
Method in brief: (§1)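 P. falciparum asexual blood-stage growth inhibition by [3H]hypoxanthine incorporation; chloroquine and artesunate run as reference drugs in every experiment; IC50 given as mean of ≥2 independent experiments.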

[2] = Kinetic solubility of the compound in FaSSIF at pH 6.5 after 2 hrs by shake flask method; type: physicochemical; settings: read-out: Kinetic_solubility
Plasmodium falciparum [3] = assay: Anti-plasmodial activity against multidrug resistant Plasmodium falciparum K1 by [3H]-hypoxanthine incorporation assay; type: functional; method in brief: as §1
CHO = assay: Cytotoxicity against CHO cells after by MTT assay; type: cell-based; settings: Cricetulus griseus
[4] = Selectivity index, ratio of IC50 for CHO cells to IC50 for chloroquine-sensitive Plasmodium falciparum NF54; type: toxicity; settings: hamster, read-out: Ratio IC50
Method in brief: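 Selectivity index = IC50 CHO / IC50 PfNF54.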

[5] = Metabolic stability in Balb/c mouse liver microsomes assessed as compound remaining at 1 uM in presence of NADPH after 30 mins by LC-MS/MS analysis; type: ADME, microsome; settings: read-out: Stability
Method in brief: (§2)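 Mouse and human liver microsomes; % compound remaining after 30 min.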

[6] = Metabolic stability in human liver microsomes assessed as compound remaining at 1 uM in presence of NADPH after 30 mins by LC-MS/MS analysis; type: ADME, microsome; settings: read-out: Stability; method in brief: as §2
Plasmodium falciparum [7] = assay: Anti-plasmodial activity against chloroquine-sensitive Plasmodium falciparum NF54 late 4/5 stage gametocytes assessed as reduction in ATP levels after 24 hrs by BacTiter-Glo reagent based bioluminescence assay; type: functional; settings: NF54, 24 h
Plasmodium falciparum [8] = assay: Ratio of IC50 for chloroquine-sensitive Plasmodium falciparum NF54 early 2/3 stage gametocytes to IC50 for chloroquine-sensitive Plasmodium falciparum NF54 late 4/5 stage gametocytes; type: functional
Method in brief: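 Early (stage II/III) and late (stage IV/V) gametocytes tested in parallel luciferase reporter assays; stage preference = EG IC50/LG IC50.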

Huh-7 = assay: Cytotoxicity against human HuH7 cells at 1 to 10 uM after 48 hrs by Alamarblue assay; type: cell-based; settings: huh-7, 48 h

| Compound | IC50 (Plasmodium falciparum [1]) | IC50 (Plasmodium falciparum [3]) | IC50 (CHO) | selectivity ratio [4] | also measured |
| --- | --- | --- | --- | --- | --- |
| N#Cc1c(-c2ccc(C(F)(F)F)cc2)cc(NC2CCS(=O)(=O)CC2)n2c1nc1ccccc12 | 7.81 µM |  |  |  |  |
| N#Cc1c(-c2ccc(C(F)(F)F)cc2)cc(NCCN2CCC(O)CC2)n2c1nc1ccccc12 | 1.1 µM |  |  |  | solubility kinetic at 2 h [2]: < 5 µM |
| N#Cc1c(-c2ccc(C(F)(F)F)cc2)cc(N2CCC(O)CC2)n2c1nc1ccccc12 | > 24 µM |  |  |  |  |
| CCNCCNc1cc(-c2ccccc2F)c(C#N)c2nc3ccccc3n12 | 0.89 µM | 1 µM | 24.4 µM | 27 |  |
| CS(=O)(=O)NCCNc1cc(-c2ccc(C(F)(F)F)cc2)c(C#N)c2nc3ccccc3n12 | 9.1 µM |  |  |  |  |
| N#Cc1c(-c2ccc(C(F)(F)F)cc2)cc(NCC2CCS(=O)(=O)CC2)n2c1nc1ccccc12 | > 10 µM |  |  |  |  |
| N#Cc1c(-c2ccc(C(F)(F)F)cc2)cc(N2CCC(N)CC2)n2c1nc1cc(Cl)cc(Cl)c12 | 0.18 µM | 0.21 µM | 2.98 µM | 7.3 |  |
| CC[C@H]1CN2CCc3cc(OC)c(OC)cc3[C@@H]2C[C@@H]1C[C@H]1NCCc2cc(OC)c(OC)cc21 [EMETINE] |  |  | 0.095 µM |  |  |
| CCNCCNc1cc(-c2ccc(S(C)(=O)=O)cc2)c(C#N)c2nc3ccccc3n12 | 0.31 µM | 0.33 µM | 204 µM | 658 | solubility kinetic at 2 h [2]: 40 µM (≈ 17.3 µg/mL); remaining at 0.5 h, 1 µM [5]: 86% |
| CCNCCNc1cc(-c2ccc(C(F)(F)F)cc2)c(C#N)c2nc3cnccc3n12 | 0.27 µM | 0.84 µM | 3.14 µM | 6 |  |
| CCNCCNc1cc(-c2ccc([S+](C)[O-])cc2)c(C#N)c2nc3ccccc3n12 (stereo unspecified) | 3.81 µM |  |  |  |  |
| CS(=O)(=O)c1ccc(-c2cnc(N)c(-c3ccc(C(F)(F)F)nc3)c2)cc1 [MMV-048] |  |  |  |  | remaining at 0.5 h, 1 µM [5]: 94%; remaining at 0.5 h, 1 µM [6]: 93% |
| CNC1CCN(c2cc(-c3ccc(C(F)(F)F)cc3)c(C#N)c3nc4ccccc4n23)CC1 | 0.84 µM | 0.9 µM | 6.31 µM | 8 |  |
| CCNCCNc1cc(-c2ccc(C#N)cc2)c(C#N)c2nc3ccccc3n12 | 0.17 µM | 0.2 µM | 3.9 µM | 23 | IC50 (Plasmodium falciparum [7]): 2.66 µM; Ratio IC50 (Plasmodium falciparum [8]): 1.3; Activity (Huh-7): Non-Toxic |
| CN1CCC(Oc2cc(-c3ccc(C(F)(F)F)cc3)c(C#N)c3nc4ccccc4n23)CC1 | 0.7 µM | 0.96 µM | 4.07 µM | 6 |  |
| Cc1c(-c2ccc(C(F)(F)F)cc2)c(C#N)c2nc3ccccc3n2c1NCCN1CCC(O)C1 (stereo unspecified) | 0.55 µM | 0.47 µM | 25 µM | 45 | solubility kinetic at 2 h [2]: < 5 µM |
| CNC1CCCN(c2cc(-c3ccc(C(F)(F)F)cc3)c(C#N)c3nc4ccccc4n23)C1 (stereo unspecified) | 1.38 µM |  |  |  |  |
| Cc1ncc2n1-c1ccc(Cl)cc1C(c1ccccc1F)=NC2 [MIDAZOLAM] |  |  |  |  | remaining at 0.5 h, 1 µM [5]: 1.3%; remaining at 0.5 h, 1 µM [6]: 0.1% |
| CS(=O)(=O)N1CCN(CCNc2cc(-c3ccc(C(F)(F)F)cc3)c(C#N)c3nc4ccccc4n23)CC1 | > 10 µM |  |  |  |  |
| N#Cc1c(-c2ccc(C(F)(F)F)cc2)cc(N2CC(O)C2)n2c1nc1ccccc12 | 21.3 µM |  |  |  |  |
| CCN(CC)CCCC(C)Nc1cc(C(F)(F)F)c(C#N)c2nc3ccccc3n12 (stereo unspecified) | 4.13 µM |  |  |  |  |
| N#Cc1c(-c2ccc(C(F)(F)F)cc2)cc(NCCN2CCCC2=O)n2c1nc1ccccc12 | 5.99 µM |  |  |  |  |
| CC(C)(O)C1CCC(Nc2cc(-c3ccc(C(F)(F)F)cc3)c(C#N)c3nc4ccccc4n23)CC1 (stereo unspecified) | 4.96 µM |  |  |  |  |
| CS(=O)(=O)N1CCC(Nc2cc(-c3ccc(C(F)(F)F)cc3)c(C#N)c3nc4ccccc4n23)CC1 | 5.02 µM |  |  |  |  |

| Compound | IC50 (Plasmodium falciparum [1]) | IC50 (Plasmodium falciparum [3]) | IC50 (CHO) | selectivity ratio [4] | also measured |
| --- | --- | --- | --- | --- | --- |
| CCNCCNc1c(F)c(-c2ccc(C(F)(F)F)cc2)c(C#N)c2nc3ccccc3n12 | 5.53 µM |  |  |  | solubility kinetic at 2 h [2]: 160 µM (≈ 70.6 µg/mL); remaining at 0.5 h, 1 µM [5]: 35%; remaining at 0.5 h, 1 µM [6]: 39% |
| CCNCCNc1cc(-c2cccc(C(F)(F)F)c2)c(C#N)c2nc3ccccc3n12 | 0.21 µM | 0.34 µM | 5.92 µM | 28 | IC50 (Plasmodium falciparum [7]): 0.49 µM; Ratio IC50 (Plasmodium falciparum [8]): 1.6; Activity (Huh-7): Non-Toxic |
| CCNCCNc1cc(-c2ccc(SC)cc2)c(C#N)c2nc3ccccc3n12 | 3.9 µM |  |  |  |  |
| CC(=O)NCCNc1cc(-c2ccc(C(F)(F)F)cc2)c(C#N)c2nc3ccccc3n12 | 16.4 µM |  |  |  |  |
| N#Cc1c(-c2ccc(C(F)(F)F)cc2)cc(NC2CCNCC2)n2c1nc1cc(Cl)cc(Cl)c12 | 0.26 µM |  | 5.9 µM | 22.3 |  |
| CCNCCNc1cc(C(F)(F)F)c(C#N)c2nc3ccccc3n12 | 2.93 µM |  |  |  |  |
| N#Cc1c(-c2ccc(C(F)(F)F)cc2)cc(NCC2CCOCC2)n2c1nc1ccccc12 | > 10 µM |  |  |  |  |
| CCNCCNc1cc(-c2ccccc2)c(C#N)c2nc3ccccc3n12 | 0.7 µM | 1.07 µM | 18.3 µM | 26 | IC50 (Plasmodium falciparum [7]): 1.44 µM; Activity (Huh-7): Non-Toxic |
| N#Cc1c(-c2ccc(C(F)(F)F)cc2)cc(NC2CCC(O)CC2)n2c1nc1ccccc12 (stereo unspecified) | > 10 µM |  |  |  |  |
| CNC1CCN(c2cc(-c3ccc(C(F)(F)F)cc3)c(C#N)c3nc4ccccc4n23)C1 (stereo unspecified) | 1.14 µM |  |  |  |  |
| N#Cc1c(-c2ccc(C(F)(F)F)cc2)cc(N2CCC(O)C2)n2c1nc1ccccc12 (stereo unspecified) | 8.48 µM |  |  |  |  |
| CCNCCNc1cc(-c2ccc(C(F)(F)F)cc2)c(C#N)c2nc3cc(Br)ccc3n12 | 0.38 µM |  | 1.8 µM | 5 |  |
| CC(=O)N1CCC(Nc2cc(-c3ccc(C(F)(F)F)cc3)c(C#N)c3nc4ccccc4n23)CC1 | 4.42 µM |  |  |  |  |
| CN1CCC(Nc2cc(-c3ccc(C(F)(F)F)cc3)c(C#N)c3nc4cc(Cl)c(Cl)cc4n23)CC1 | 0.05 µM | 0.19 µM | 4.19 µM | 6.1 |  |
| CCNCCNc1cc(-c2ccc(C(F)(F)F)cc2)c(C#N)c2nc3ccc(Br)cc3n12 | 0.07 µM |  | 4.44 µM | 63 |  |
| CCNCCNc1cc(-c2ccc(C(F)(F)F)cc2)c(C#N)c2nc3cccc(Br)c3n12 | 0.15 µM | 0.24 µM | 1.55 µM | 2 |  |
| CCNCCNc1cc(-c2ccc(C(F)(F)F)cc2)c(C#N)c2nc3ncccc3n12 | 0.14 µM | 0.13 µM | 4.1 µM | 5 | solubility kinetic at 2 h [2]: 10 µM (≈ 4.24 µg/mL) |
| N#Cc1c(-c2ccc(C(F)(F)F)cc2)cc(N2CCC(=O)CC2)n2c1nc1ccccc12 | > 10 µM |  |  |  |  |
| CC1(O)CCC(Nc2cc(-c3ccc(C(F)(F)F)cc3)c(C#N)c3nc4ccccc4n23)CC1 (stereo unspecified) | 6.45 µM |  |  |  |  |
| CCNCCNc1cc(-c2ccc(C(=O)OC)cc2)c(C#N)c2nc3ccccc3n12 | 1.56 µM |  |  |  | IC50 (Plasmodium falciparum [7]): 1.68 µM; Ratio IC50 (Plasmodium falciparum [8]): 1.4; Activity (Huh-7): Non-Toxic |
| N#Cc1c(-c2ccc(C(F)(F)F)cc2)cc(N2CCC(N)CC2)n2c1nc1ccccc12 | 0.95 µM | 0.7 µM | 15.8 µM | 17 | solubility kinetic at 2 h [2]: < 5 µM; remaining at 0.5 h, 1 µM [5]: 92%; remaining at 0.5 h, 1 µM [6]: 91% |
| CN1CCN(c2cc(-c3ccc(C(F)(F)F)cc3)c(C#N)c3nc4ccccc4n23)CC1 | 7.26 µM | 0.46 µM |  |  |  |
| N#Cc1c(-c2ccc(C(F)(F)F)cc2)cc(N2CCNCC2)n2c1nc1ccccc12 | 3 µM | 0.44 µM |  |  |  |
